KCNQ1 pot = potentiators or activators of human KCNQ1 potassium channel. P51787. CHO-K1 KCNQ1, thallium flux FluxOR fluorescence; hits give high values. B-score at 10 µM. actives 0.35% (n = 310,000);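 active = fluorescence ratio B-score, a plate-corrected score, at least three library SD, with initial intensity B-score within 5 SD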
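Test system: CHO-K1 cells stably expressing KCNQ1 / Medium: assay buffer / Also added: depolarizing K+/Tl+ stimulus, K2SO4 and Tl2SO4 each 12.5 mM in 5x stock / Incubation: 90 min dye loading and 20 min compound exposure, both at room temperature / Signal: thallium influx via FluxOR fluorescence, kinetic imaging / Evaluation: B score of baseline-normalized fluorescence ratio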
KCNK3 inh = human KCNK3 channel inhibition, primary screen; O14649; CHO-KCNK3 thallium flux, FluxOR fluorescence; hits give low values; B-score at 10 µM; actives 0.84% (n = 340,000); AID 602410;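 active = B-score under library mean minus 4 SD, starting fluorescence ratio at most library mean plus 5 SD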;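 also: more negative B-score means stronger inhibition of thallium flux through KCNK3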
hERG rescue = compounds protecting human hERG from proarrhythmic drug block; CHO-hERG, FluxOR thallium flux, dofetilide IC70 present; activation (rescue from dofetilide block), less the hit threshold, % at 10 µM; actives 0.51% (n = 310,000); AID 1511;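 active = activation above the mean of controls blocked by dofetilide plus 5 SD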;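 also: thallium influx through hERG after potassium depolarization seen as dye fluorescence rise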
KCNK9 inh = human KCNK9 channel inhibition; Q9NPC2; HEK293 KCNK9, FluxOR thallium flux fluorescence; hits give low values; B-score at 10 µM; actives 1.2% (n = 310,000);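 active = ratio B-score over 3 SD below the library mean, with starting fluorescence within 5 SD of its mean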;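 also: negative B-score means less thallium flux so channel inhibition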
Target sequence (Q9NPC2 whole entry, looked up): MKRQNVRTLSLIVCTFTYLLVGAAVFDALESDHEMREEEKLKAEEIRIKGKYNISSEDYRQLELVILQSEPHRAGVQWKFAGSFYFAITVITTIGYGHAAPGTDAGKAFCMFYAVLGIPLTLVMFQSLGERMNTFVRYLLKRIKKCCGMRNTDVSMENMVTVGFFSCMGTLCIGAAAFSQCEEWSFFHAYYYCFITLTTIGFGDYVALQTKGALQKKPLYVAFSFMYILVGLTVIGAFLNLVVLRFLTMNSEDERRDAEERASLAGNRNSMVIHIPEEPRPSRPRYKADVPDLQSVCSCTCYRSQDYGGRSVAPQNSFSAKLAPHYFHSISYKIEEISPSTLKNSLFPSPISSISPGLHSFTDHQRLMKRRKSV
KCNQ1 block = inhibitors of human KCNQ1 potassium channel | P51787 | CHO-K1 KCNQ1, FluxOR thallium flux fluorescence; hits give high values | B-score at 10 µM | actives 1.3% (n = 310,000);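 active = compounds whose thallium flux B-score, printed positive for inhibition, exceeds three library SD while starting fluorescence stays within three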;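 also: channel opened by potassium depolarization with thallium stimulus after 20 min compound exposure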
Numbers stand for hits; i = inactive; nt = not tested or not shown. An excerpt weighted towards active compounds, which were near 3.1% of everything screened.

SMILES | KCNQ1 pot | KCNK3 inh | hERG rescue | KCNK9 inh | KCNQ1 block
O=C(COc1ccc(F)cc1)N1c2ccccc2CCc2ccccc21 | i | i | i | i | i
CCOc1ccc(N(CC(=O)NCc2ccc(F)cc2)C(=O)c2ccco2)cc1 | i | i | i | i | i
O=C(COC(=O)CCc1c[nH]c2ccccc12)NCc1ccccc1 | i | i | i | i | i
Cc1ccc2c(c1)c(-c1ccccc1)nc1nnnn12 | i | i | 6.0 | i | i
O=C1C=C(c2ccccc2)OC(=O)C1C(=O)c1ccccc1 (stereo unspecified) | i | i | 5.4 | i | i
CCCCCN1CC(=O)N2C(C)c3[nH]c4ccccc4c3C[C@H]2C1=O (stereo partly specified) | i | i | i | i | i
CC(C)(C)OC(=O)N1CCC(C(=O)Nc2cccc(C(=O)NC3CC3)c2)CC1 | nt | i | nt | nt | nt
O=c1oc(-c2ccccc2)cc(Cl)c1Cl | i | i | i | i | 6
O=C(COc1coc(CN2CCCc3ccccc32)cc1=O)Nc1cccc([N+](=O)[O-])c1 | i | i | i | i | i
C=CCNC(=O)c1c(CSc2ccc(Cl)cc2)noc1C(=O)NCCC | i | i | i | i | i
COc1ccc(-c2n[nH]c(C(F)(F)F)c2-c2cc3ccccc3o2)c(O)c1 | i | i | i | i | 8
Cc1nn(-c2ccccc2)c(Cl)c1/C=C1\SC(=S)NC1=O | 28 | i | 18.9 | i | i
CCCCN(C1CCS(=O)(=O)C1)S(=O)(=O)c1ccc(OC)c(OC)c1 (stereo unspecified) | i | i | i | i | i
NC(=NC(=O)c1ccc(OC(F)(F)F)cc1)c1ccc(C(F)(F)F)cn1 | i | i | i | i | i
Nn1c(SCC(=O)Nc2ccc(N3CCOCC3)cc2)nnc1-c1ccccc1F | nt | i | nt | nt | nt
COc1ccc(Br)c(/C=N/NC(=O)COc2ccc(-c3ccccc3)cc2)c1 | i | -9.2 | i | i | i
Cn1c(CNC(=O)c2ccccc2F)nnc1SCc1ccc(Cl)cc1 | i | i | 8.0 | i | i
Cc1cccc(NCCC(=O)c2ccc([N+](=O)[O-])cc2)c1C | i | i | 4.7 | i | i
COc1cccc(-c2nc3ccccc3c(=O)o2)c1 | i | i | i | i | i
O=[N+]([O-])c1cc([N+](=O)[O-])c2cccnc2c1Oc1ccccc1O | i | i | i | i | 8
COCc1ccc(C(=O)N2CCCC(C(=O)c3cccc(C(F)(F)F)c3)C2)o1 (stereo unspecified) | i | i | i | i | i
Cc1cc(Cl)c2oc(C(=O)N(C)CC3CCOCC3)c(C)c2c1 | i | i | i | i | i
Cc1cc(/C=C2/SC(=S)N(c3cccc(C(F)(F)F)c3)C2=O)c(C)n1-c1cccnc1 | i | i | i | i | 6
COc1ccccc1OC(=O)Nc1ccc(Cl)cc1 | i | i | i | i | 6
Cc1ccc(C(=O)NNC(=O)c2ccoc2C)s1 | nt | i | nt | nt | nt
SMILES | KCNQ1 pot | KCNK3 inh | hERG rescue | KCNK9 inh | KCNQ1 block
CCCCOc1ccc(C(=O)Nc2ccc(S(=O)(=O)Nc3cc(C)on3)cc2)cc1OC | i | i | 4.9 | i | i
O=C(COC(=O)CSc1ccc(F)cc1)NC1CCCCCC1 | nt | i | nt | nt | nt
CS(=O)(=O)N(CC(=O)N1CCc2ccccc2C1)c1cccc(F)c1 | i | i | 11 | i | i
COc1cc(-c2nc3ccc(N4CCN(C)CC4)cc3[nH]2)cc(OC)c1OC | i | i | 5.5 | i | i
COCCNC(=O)C(=O)N/N=C/c1ccc(C(=O)OC)cc1 | i | i | 14 | i | i
CN=C1S/C(=C\c2ccc(N3CCCC3)c(F)c2)C(=O)N1C | i | i | i | i | 11
O=C(CCCCCCCC(=O)c1ccccc1)c1ccccc1 | i | i | i | i | 7
COc1ccc(C(=O)Nc2sc(C)c(-c3ccccc3)c2C#N)cc1OC | i | -11 | i | i | 6
CC(Sc1ccsc1[N+](=O)[O-])C(=O)NCc1ccco1 (stereo unspecified) | i | i | i | -7.68 | i
Cc1ccc(C2=CC(C)(c3ccc(C)cc3)Nc3nc(C(F)(F)F)nn32)cc1 (stereo unspecified) | i | i | i | -8 | i
O=C(N/N=C/c1cc([N+](=O)[O-])ccc1N1CCCCCC1)c1ccccn1 | i | i | i | i | i
CCN(c1ccc(NC(=O)c2ccc(Cl)nc2)cc1)C(C)C | i | i | 5.9 | i | i
CCCCNC(=O)c1onc(CSc2ccccc2)c1C(=O)O | i | i | i | i | i
COc1cccc(NC(=O)CCC2CCN(C(=O)c3cncs3)CC2)c1 | i | i | i | i | i
CCOc1ccc(C(=O)Nc2cccc(C(=O)O)c2)cc1Cl | i | i | i | i | i
CCC(C)Sc1cccc(-c2nc3ccc(Cl)cn3c2NCc2ccccc2)c1 (stereo unspecified) | i | i | i | i | i
Cc1cc(O)c(C(C)C)cc1N=Cc1ccc(N(C)C)cc1 | nt | i | nt | nt | nt
N#C/C(=N\Nc1cccc(F)c1)C(=O)C1CC1 | i | i | i | i | 6
Cc1ccc(C)c(COC(=O)c2cccc(S(=O)(=O)N3CCCC3)c2)c1 | nt | i | nt | nt | nt
Cc1cc(C(=O)NC(C)CCc2ccccc2)ccc1[N+](=O)[O-] (stereo unspecified) | i | i | i | i | i
N=c1c2c(n(Cc3ccc(Br)cc3)c3c1CCC3)CCCC2 | i | i | i | i | 7
COc1ccccc1CCC(=O)OCC(=O)Nc1ccc(C(N)=O)cc1 | i | i | i | i | i
CCOc1ccc(C(=O)NC(=S)N(Cc2ccccc2)Cc2ccccc2)cc1 | 75 | i | 27 | i | i
CC(C)Cn1c(N)c(C(=O)COC(=O)c2cnc(Cl)c(Cl)c2)c(=O)n(C)c1=O | i | i | i | i | 6
C=CCn1c(SCC(=O)N2c3ccccc3Sc3ccccc32)nnc1-c1ccco1 | i | i | i | i | i
SMILES | KCNQ1 pot | KCNK3 inh | hERG rescue | KCNK9 inh | KCNQ1 block
Cc1c(C(=O)N(C)CC(=O)Nc2cccc(F)c2)oc2c(Cl)cccc12 | i | i | i | i | i
Nc1nc(Nc2ccccc2)nc(NC2CCCCC2)c1[N+](=O)[O-] | i | i | i | i | i
CCOC(=O)c1[nH]c2ccccc2c1NC(=O)C1CCCCC1 | i | i | 4.8 | i | i
COC(=O)c1ccc(OC(=O)CCN2c3ccccc3Sc3ccccc32)cc1 | i | i | i | -7.51 | i
O=C(c1ccc(Cl)cc1)C1C2C(=O)N(c3ccccc3)C(=O)C2C2CCCN21 (stereo unspecified) | i | i | i | i | i
COc1ccc(NC(=O)c2ccc3c(SCC(=O)O)c4c(nc3c2)CCCC4)cc1Cl | i | nt | 7.8 | i | i
